The source made the active and inactive calls. The calls are words filed in the database; no cut-off is given here.
Assays:
Danio rerio [1] = organism: Danio rerio; experiment: Induction of morphological changes in 30 hrs post fertilized zebra fish embryo assessed as defect in tail musculature by measuring downward c-bend of body axis up to 200 uM by microscopic method; assay type: functional
In short: (§1)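 Embryos staged and placed in 12-well plates in E3 medium with 1% DMSO within 6 hpf, ~30 embryos per well. Continuous exposure from 6–30 hpf at varied concentrations up to 200 uM. For the timing window, 100 uM exposure began at different developmental times and all embryos were scored at 30 hpf. Notochord, somite and tail phenotypes were scored by microscopy.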

[2] = biological target: Death-associated protein kinase 1 (Homo sapiens, UniProt P53355); experiment: Activation of human DAPK1 using KKLNRTLSFAEPG as substrate in presence of [gamma-33P]-ATP
Chain of Death-associated protein kinase 1 (P53355 whole entry): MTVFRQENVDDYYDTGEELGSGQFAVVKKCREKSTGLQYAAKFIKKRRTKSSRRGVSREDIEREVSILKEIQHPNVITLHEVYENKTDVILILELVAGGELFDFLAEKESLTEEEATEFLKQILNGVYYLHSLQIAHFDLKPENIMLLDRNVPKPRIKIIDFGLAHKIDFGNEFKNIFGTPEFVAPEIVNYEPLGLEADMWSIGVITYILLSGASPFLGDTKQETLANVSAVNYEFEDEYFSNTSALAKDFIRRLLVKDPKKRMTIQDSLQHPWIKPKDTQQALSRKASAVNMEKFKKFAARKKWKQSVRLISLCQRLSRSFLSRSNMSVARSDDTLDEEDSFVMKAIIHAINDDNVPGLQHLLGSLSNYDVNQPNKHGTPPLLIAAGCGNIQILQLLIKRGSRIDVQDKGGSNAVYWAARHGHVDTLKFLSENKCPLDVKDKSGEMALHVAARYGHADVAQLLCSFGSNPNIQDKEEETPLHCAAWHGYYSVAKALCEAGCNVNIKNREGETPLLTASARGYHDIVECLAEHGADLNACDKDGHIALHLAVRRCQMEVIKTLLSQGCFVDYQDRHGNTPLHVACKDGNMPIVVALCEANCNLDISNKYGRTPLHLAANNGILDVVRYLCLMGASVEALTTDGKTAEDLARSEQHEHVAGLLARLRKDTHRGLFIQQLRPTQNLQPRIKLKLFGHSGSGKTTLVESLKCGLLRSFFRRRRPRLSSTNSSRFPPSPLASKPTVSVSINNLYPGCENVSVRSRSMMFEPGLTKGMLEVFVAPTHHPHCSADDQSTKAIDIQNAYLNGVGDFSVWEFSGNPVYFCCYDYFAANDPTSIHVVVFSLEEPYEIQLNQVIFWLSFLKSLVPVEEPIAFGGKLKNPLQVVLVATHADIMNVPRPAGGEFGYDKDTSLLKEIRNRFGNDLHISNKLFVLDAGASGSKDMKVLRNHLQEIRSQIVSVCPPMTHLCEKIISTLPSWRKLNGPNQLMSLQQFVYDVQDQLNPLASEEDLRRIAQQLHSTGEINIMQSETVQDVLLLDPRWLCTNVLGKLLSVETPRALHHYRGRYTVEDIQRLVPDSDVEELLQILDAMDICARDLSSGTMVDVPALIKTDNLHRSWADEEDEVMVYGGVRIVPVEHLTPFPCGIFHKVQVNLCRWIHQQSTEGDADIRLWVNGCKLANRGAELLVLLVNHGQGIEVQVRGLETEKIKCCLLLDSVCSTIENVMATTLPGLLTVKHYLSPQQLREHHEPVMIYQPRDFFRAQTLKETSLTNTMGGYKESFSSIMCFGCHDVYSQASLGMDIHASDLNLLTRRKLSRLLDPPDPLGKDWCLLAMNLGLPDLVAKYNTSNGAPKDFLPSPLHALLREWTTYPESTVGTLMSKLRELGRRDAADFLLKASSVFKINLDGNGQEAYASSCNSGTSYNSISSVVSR

[3] = biological target: Death-associated protein kinase 2 (Homo sapiens) (UniProt Q9UIK4); experiment: Activation of human DAPK2 using KKLNRTLSFAEPG as substrate in presence of [gamma-33P]-ATP
Chain of Death-associated protein kinase 2 (Homo sapiens) (Q9UIK4 whole entry, looked up): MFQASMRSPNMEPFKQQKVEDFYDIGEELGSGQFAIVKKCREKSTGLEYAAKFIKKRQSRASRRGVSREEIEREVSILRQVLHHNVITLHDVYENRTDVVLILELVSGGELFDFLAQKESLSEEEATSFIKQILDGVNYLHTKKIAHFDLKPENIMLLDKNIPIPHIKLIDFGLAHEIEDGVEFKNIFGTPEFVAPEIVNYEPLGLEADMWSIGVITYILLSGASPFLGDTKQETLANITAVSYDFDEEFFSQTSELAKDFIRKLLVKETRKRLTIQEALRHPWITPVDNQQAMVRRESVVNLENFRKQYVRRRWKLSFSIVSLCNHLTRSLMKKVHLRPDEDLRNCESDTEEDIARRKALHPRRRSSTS

Homo sapiens = organism: Homo sapiens; experiment: Substrate activity at P-gp in human […] cells assessed as intracellular rhodamine123 accumulation at 50 uM after 2 hrs by fluorescence-based HTS assay; assay type: cell-based
In short: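 MDA-MB-231 breast cancer cells in 96-well plates were pretreated with compound for 2 h, then intracellular rhodamine 123 accumulation was measured by fluorescence (Ex/Em 485/528). Verapamil at 20 uM served as positive control.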

Danio rerio [4] = organism: Danio rerio; experiment: Induction of morphological changes in 6 hrs post fertilized zebra fish embryo assessed as defect in tail musculature by measuring downward c-bend of body axis up to 200 uM by microscopic method; assay type: functional; in short: as §1
Danio rerio [5] = organism: Danio rerio; experiment: Induction of morphological changes in 14 hrs post fertilized zebra fish embryo assessed as defect in somite development at 100 uM by microscopic method; assay type: functional; in short: as §1
Danio rerio [6] = organism: Danio rerio; experiment: Induction of morphological changes in 6 to 14 hrs post fertilized zebra fish embryo assessed as defect in somite development at 100 uM by microscopic method; assay type: functional; in short: as §1
[7] = biological target: Death-associated protein kinase 3 (Homo sapiens) (UniProt O43293); experiment: Activation of human DAPK3 using KKLNRTLSFAEPG as substrate in presence of [gamma-33P]-ATP
Chain of Death-associated protein kinase 3 (Homo sapiens) (O43293 whole entry, looked up): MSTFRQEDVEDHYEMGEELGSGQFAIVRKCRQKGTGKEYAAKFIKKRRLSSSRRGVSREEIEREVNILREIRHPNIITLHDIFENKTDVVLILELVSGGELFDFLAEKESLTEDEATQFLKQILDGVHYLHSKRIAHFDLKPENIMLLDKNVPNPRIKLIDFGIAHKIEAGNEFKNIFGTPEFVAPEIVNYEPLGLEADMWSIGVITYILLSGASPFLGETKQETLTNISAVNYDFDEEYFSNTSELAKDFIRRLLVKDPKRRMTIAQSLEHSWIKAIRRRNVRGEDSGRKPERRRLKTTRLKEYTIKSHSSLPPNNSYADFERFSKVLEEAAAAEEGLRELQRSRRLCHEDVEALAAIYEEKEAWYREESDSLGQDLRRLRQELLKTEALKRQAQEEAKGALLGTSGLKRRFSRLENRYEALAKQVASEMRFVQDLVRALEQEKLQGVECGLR

[8] = biological target: Serine/threonine-protein kinase pim-2 (Homo sapiens) (UniProt Q9P1W9); experiment: Inhibition of human PIM2 using RSRHSSYPAGT as substrate in presence of [gamma-33P]-ATP
Chain of Serine/threonine-protein kinase pim-2 (Homo sapiens) (Q9P1W9 whole entry, looked up): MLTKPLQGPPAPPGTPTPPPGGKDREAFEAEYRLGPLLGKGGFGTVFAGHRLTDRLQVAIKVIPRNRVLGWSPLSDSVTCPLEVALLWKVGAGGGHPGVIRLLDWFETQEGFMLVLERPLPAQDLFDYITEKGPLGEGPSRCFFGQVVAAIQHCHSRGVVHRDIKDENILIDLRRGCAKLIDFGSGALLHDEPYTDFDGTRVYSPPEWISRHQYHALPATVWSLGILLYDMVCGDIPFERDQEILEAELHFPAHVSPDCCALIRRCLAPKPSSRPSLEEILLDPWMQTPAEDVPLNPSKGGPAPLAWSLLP

Danio rerio [9] = organism: Danio rerio; experiment: Toxicity in 6 to 30 hrs post fertilized zebra fish embryo assessed as death at 200 uM by microscopic method; details: zebrafish
In short: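 Staged zebrafish embryos placed in 12-well plates in E3 embryo medium within 6 hpf and exposed from 6 to 30 hpf in E3 with 1% DMSO, with or without compound, ~30 embryos per group (at most 30 per well). Wells were inspected under a dissecting microscope, and death was scored as loss of embryonic structure.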

Danio rerio [10] = organism: Danio rerio; experiment: Induction of morphological changes in 6 to 14 hrs post fertilized zebra fish embryo assessed as defect in notochord development at 100 uM by microscopic method; assay type: functional; in short: as §1
Danio rerio [11] = organism: Danio rerio; experiment: Induction of morphological changes in 30 to 48 hrs post fertilized zebra fish embryo by microscopic method; assay type: functional
Danio rerio [12] = organism: Danio rerio; experiment: Induction of morphological changes in 14 hrs post fertilized zebra fish embryo assessed as defect in notochord development at 100 uM by microscopic method; assay type: functional; in short: as §1
Albumin = Albumin (Bos taurus, UniProt P02769); experiment: Binding affinity to bovine serum albumin by tryptophan quenching based HTS assay; assay type: ADME
Chain of Albumin (P02769 whole entry): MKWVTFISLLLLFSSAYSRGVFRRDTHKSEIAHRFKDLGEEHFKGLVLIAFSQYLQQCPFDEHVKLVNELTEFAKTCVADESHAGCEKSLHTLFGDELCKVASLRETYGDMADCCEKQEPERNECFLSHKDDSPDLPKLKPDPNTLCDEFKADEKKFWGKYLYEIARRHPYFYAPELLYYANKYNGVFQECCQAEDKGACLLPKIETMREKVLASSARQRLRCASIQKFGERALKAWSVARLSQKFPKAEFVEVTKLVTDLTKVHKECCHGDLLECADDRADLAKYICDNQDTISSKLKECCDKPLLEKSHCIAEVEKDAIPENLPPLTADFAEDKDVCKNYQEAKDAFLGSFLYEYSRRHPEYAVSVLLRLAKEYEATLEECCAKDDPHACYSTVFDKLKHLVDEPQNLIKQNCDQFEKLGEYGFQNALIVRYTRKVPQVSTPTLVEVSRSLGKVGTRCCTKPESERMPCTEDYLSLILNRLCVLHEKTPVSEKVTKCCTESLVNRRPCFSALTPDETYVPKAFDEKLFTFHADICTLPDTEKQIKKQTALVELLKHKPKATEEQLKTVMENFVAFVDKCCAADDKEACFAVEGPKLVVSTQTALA
In short: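 Bovine serum albumin binding screened in HTS format by quenching of intrinsic BSA tryptophan fluorescence, Ex/Em 280/340 nm; IC50 derived from the quenching response.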

Danio rerio [13] = organism: Danio rerio; experiment: Induction of morphological changes in 30 hrs post fertilized zebra fish embryo assessed as defect in notochord development up to 200 uM by microscopic method; assay type: functional; in short: as §1
Danio rerio [14] = organism: Danio rerio; experiment: Induction of morphological changes in 22 hrs post fertilized zebra fish embryo at 100 uM by microscopic method; assay type: functional; in short: as §1
[15] = biological target: Serine/threonine-protein kinase pim-1 (Homo sapiens) (UniProt P11309); experiment: Inhibition of human PIM1 using KKRNRTLTK as substrate in presence of [gamma-33P]-ATP
Chain of Serine/threonine-protein kinase pim-1 (Homo sapiens) (P11309 whole entry, looked up): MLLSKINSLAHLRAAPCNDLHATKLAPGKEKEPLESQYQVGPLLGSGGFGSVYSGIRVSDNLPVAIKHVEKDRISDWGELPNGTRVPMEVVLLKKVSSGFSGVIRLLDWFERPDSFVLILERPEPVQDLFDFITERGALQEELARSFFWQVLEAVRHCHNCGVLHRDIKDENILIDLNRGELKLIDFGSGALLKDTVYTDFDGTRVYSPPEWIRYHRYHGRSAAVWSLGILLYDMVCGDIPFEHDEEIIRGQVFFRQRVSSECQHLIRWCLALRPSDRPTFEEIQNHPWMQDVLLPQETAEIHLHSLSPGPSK

Danio rerio [16] = organism: Danio rerio; experiment: Induction of morphological changes in 6 hrs post fertilized zebra fish embryo assessed as defect in notochord development up to 200 uM by microscopic method; assay type: functional; in short: as §1
[17] = biological target: Serine/threonine-protein kinase pim-3 (Homo sapiens, UniProt Q86V86); experiment: Inhibition of human PIM3 using RSRHSSYPAGT as substrate in presence of [gamma-33P]-ATP

O=C(COc1cccc2ccccc12)Nc1cccc(C(=O)O)c1
Activity (Danio rerio [1]): inactive | EC50 [2]: 39.5 µM | Activity [3]: inactive | Activity (Homo sapiens): inactive | Activity (Danio rerio [4]): Active | Activity (Danio rerio [5]): inactive | Activity (Danio rerio [6]): Active | Activity [7]: inactive | inhibition [8]: inactive | Activity (Danio rerio [9]): Toxic | Activity (Danio rerio [10]): Active | Activity (Danio rerio [11]): inactive | Activity (Danio rerio [12]): inactive | IC50 (Albumin): 23.3 µM | Activity (Danio rerio [13]): inactive | Activity (Danio rerio [14]): inactive | inhibition [15]: inactive | Activity (Danio rerio [16]): Active | IC50 [17]: 4.08 µM
